Where “and” joins values, the source holds several entries; their conditions need not be identical. Identical values can stand only once.
System: U2OS
Assay: Multiplex assay against U2OS
Format: toxicity, cell-based
Details: human, number of replicates 2
Outline: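 On a CQ1 microscope at 37°C and 5% CO2, live cells were imaged after compound addition. They had been stained at seeding with Hoechst33342, BioTracker Green Microtubule Cytoskeleton Dye, MitoTracker Red and Annexin V Alexa Fluor 680. CellPathfinder machine-learning gating assigned cells to Hoechst high-intensity objects or normal cells, normal cells to healthy, pyknosed or fragmented nuclei, and pyknosed cells to mitotic or apoptotic. Tubulin, mitochondrial-mass and membrane-permeability phenotypes are per cents of healthy-nucleus cells.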

[1] = 12 h, 1 µM, compound concentration 1 uM
[2] = 12 h, 10 µM, compound concentration 10 uM
[3] = 24 h, 1 µM, compound concentration 1 uM
[4] = 24 h, 10 µM, compound concentration 10 uM
[5] = 48 h, 1 µM, compound concentration 1 uM
[6] = 48 h, 10 µM, compound concentration 10 uM

CS(=O)(=O)c1ccc(C(=O)Nc2ccc(F)c(COc3ccc(Br)cc3CNCCO)c2)c(Cl)c1.O=CO
Population Apoptotic (%) [1]: 50% and 63%
Population Healthy Nuclei (%) [1]: 75% and 84%
Population Hoechst High Intensity Objects (%) [1]: 0%
Population Mitotic Cells (%) [1]: 50% and 36%
Population Apoptotic (%) [2]: 85% and 58%
Population Healthy Nuclei (%) [2]: 80% and 77%
Population Hoechst High Intensity Objects (%) [2]: 2% and 0%
Population Mitotic Cells (%) [2]: 14% and 41%
Population Apoptotic (%) [3]: 62% and 73%
Population Healthy Nuclei (%) [3]: 74% and 90%
Population Hoechst High Intensity Objects (%) [3]: 0%
Population Mitotic Cells (%) [3]: 37% and 26%
Population Apoptotic (%) [4]: 90% and 71%
Population Healthy Nuclei (%) [4]: 68%
Population Hoechst High Intensity Objects (%) [4]: 0%
Population Apoptotic (%) [5]: 83%
Population Healthy Nuclei (%) [5]: 81% and 87%
Population Hoechst High Intensity Objects (%) [5]: 0%
Population Mitotic Cells (%) [5]: 16%
Population Apoptotic (%) [6]: 66% and 89%
Population Healthy Nuclei (%) [6]: 45% and 67%
Population Hoechst High Intensity Objects (%) [6]: 0%

CNS(=O)(=O)c1ccc(N(C)C)c(Nc2ncnc3cc(OC)c(OC)cc23)c1
Population Apoptotic (%) [1]: 100% and 61%
Population Healthy Nuclei (%) [1]: 73% and 84%
Population Hoechst High Intensity Objects (%) [1]: 0%
Population Membrane Permeable-Phenotype (%) [1]: 0%
Population Mitochondria Different-Phenotype (%) [1]: 0%
Population Normal (%) [1]: 100% and 99%
Population Pyknosed Nuclei (%) [1]: 11% and 12%
Population Tubulin-Different-Phenotype (%) [1]: 73% and 87%
Population Apoptotic (%) [2]: 50% and 64%
Population Healthy Nuclei (%) [2]: 44% and 86%
Population Hoechst High Intensity Objects (%) [2]: 0%
Population Membrane Permeable-Phenotype (%) [2]: 3% and 2%
Population Mitochondria Different-Phenotype (%) [2]: 0% and 2%
Population Mitotic Cells (%) [2]: 50% and 35%
Population Normal (%) [2]: 100%
Population Pyknosed Nuclei (%) [2]: 20% and 10%
Population Tubulin-Different-Phenotype (%) [2]: 42% and 64%
Total Cell Count [2]: 59 and 156
Population Apoptotic (%) [3]: 60% and 71%
Population Healthy Nuclei (%) [3]: 60% and 88%
Population Hoechst High Intensity Objects (%) [3]: 0%
Population Membrane Permeable-Phenotype (%) [3]: 5% and 1%
Population Mitochondria Different-Phenotype (%) [3]: 0% and 1%
Population Mitotic Cells (%) [3]: 40% and 28%
Population Normal (%) [3]: 100%
Population Pyknosed Nuclei (%) [3]: 16% and 9%
Population Tubulin-Different-Phenotype (%) [3]: 72% and 88%
Population Apoptotic (%) [4]: 87% and 63%
Population Healthy Nuclei (%) [4]: 66% and 82%
Population Hoechst High Intensity Objects (%) [4]: 0%
Population Membrane Permeable-Phenotype (%) [4]: 5% and 3%
Population Mitochondria Different-Phenotype (%) [4]: 5% and 1%
Population Mitotic Cells (%) [4]: 12% and 36%
Population Normal (%) [4]: 100% and 99%
Population Pyknosed Nuclei (%) [4]: 13% and 14%
Population Tubulin-Different-Phenotype (%) [4]: 51% and 64%
Population Apoptotic (%) [5]: 50% and 76%
Population Healthy Nuclei (%) [5]: 69% and 90%
Population Hoechst High Intensity Objects (%) [5]: 0%
Population Membrane Permeable-Phenotype (%) [5]: 4% and 0%
Population Mitochondria Different-Phenotype (%) [5]: 2% and 0%
Population Mitotic Cells (%) [5]: 50% and 23%
Population Normal (%) [5]: 100%
Population Pyknosed Nuclei (%) [5]: 10% and 5%
Population Tubulin-Different-Phenotype (%) [5]: 82% and 92%
Population Apoptotic (%) [6]: 83% and 66%
Population Healthy Nuclei (%) [6]: 52% and 78%
Population Hoechst High Intensity Objects (%) [6]: 0%
Population Membrane Permeable-Phenotype (%) [6]: 13% and 5%
Population Mitochondria Different-Phenotype (%) [6]: 1% and 5%
Population Mitotic Cells (%) [6]: 16% and 33%
Population Normal (%) [6]: 99%
Population Pyknosed Nuclei (%) [6]: 11% and 14%
Population Tubulin-Different-Phenotype (%) [6]: 58% and 68%

CC(C)NC(=O)[C@H]1CCC[C@H]1Nc1nc(Nc2ccc(C(=O)N(C)C3CCN(C)CC3)cc2)ncc1Cl
Population Apoptotic (%) [1]: 75% and 60%
Population Fragmented Nuclei (%) [1]: 17% and 6%
Population Healthy Nuclei (%) [1]: 72% and 81%
Population Hoechst High Intensity Objects (%) [1]: 0%
Population Membrane Permeable-Phenotype (%) [1]: 0% and 2%
Population Mitochondria Different-Phenotype (%) [1]: 0%
Population Mitotic Cells (%) [1]: 25% and 40%
Population Normal (%) [1]: 100% and 99%
Population Pyknosed Nuclei (%) [1]: 10% and 12%
Population Tubulin-Different-Phenotype (%) [1]: 65% and 57%
Population Apoptotic (%) [2]: 100% and 69%
Population Healthy Nuclei (%) [2]: 65% and 73%
Population Hoechst High Intensity Objects (%) [2]: 0%
Population Membrane Permeable-Phenotype (%) [2]: 13% and 18%
Population Mitochondria Different-Phenotype (%) [2]: 0% and 15%
Population Normal (%) [2]: 100%
Population Pyknosed Nuclei (%) [2]: 8% and 20%
Population Tubulin-Different-Phenotype (%) [2]: 40% and 36%
Population Apoptotic (%) [3]: 42% and 87%
Population Fragmented Nuclei (%) [3]: 8% and 3%
Population Healthy Nuclei (%) [3]: 70% and 83%
Population Hoechst High Intensity Objects (%) [3]: 0%
Population Membrane Permeable-Phenotype (%) [3]: 4% and 1%
Population Mitochondria Different-Phenotype (%) [3]: 0%
Population Normal (%) [3]: 100%
Population Pyknosed Nuclei (%) [3]: 20% and 12%
Population Tubulin-Different-Phenotype (%) [3]: 58% and 61%
Population Apoptotic (%) [4]: 75% and 82%
Population Healthy Nuclei (%) [4]: 43% and 65%
Population Hoechst High Intensity Objects (%) [4]: 0%
Population Membrane Permeable-Phenotype (%) [4]: 15% and 13%
Population Mitochondria Different-Phenotype (%) [4]: 46% and 31%
Population Mitotic Cells (%) [4]: 25% and 17%
Population Normal (%) [4]: 100%
Population Pyknosed Nuclei (%) [4]: 13% and 28%
Population Tubulin-Different-Phenotype (%) [4]: 53% and 45%
Population Apoptotic (%) [5]: 72% and 90%
Population Fragmented Nuclei (%) [5]: 10% and 18%
Population Healthy Nuclei (%) [5]: 64% and 58%
Population Hoechst High Intensity Objects (%) [5]: 0%
Population Membrane Permeable-Phenotype (%) [5]: 5% and 0%
Population Mitochondria Different-Phenotype (%) [5]: 0%
Population Mitotic Cells (%) [5]: 27% and 10%
Population Normal (%) [5]: 99% and 100%
Population Pyknosed Nuclei (%) [5]: 24% and 23%
Population Tubulin-Different-Phenotype (%) [5]: 68% and 48%
Population Apoptotic (%) [6]: 90% and 89%
Population Hoechst High Intensity Objects (%) [6]: 0%
Population Membrane Permeable-Phenotype (%) [6]: 0% and 25%
Population Mitotic Cells (%) [6]: 10%
Population Normal (%) [6]: 100% and 99%
Population Pyknosed Nuclei (%) [6]: 38% and 51%
Population Tubulin-Different-Phenotype (%) [6]: 50% and 52%

NC(=O)c1ccc(-c2nc(-c3ccc4c(c3)OCCO4)c(-c3ccccn3)[nH]2)cc1
Population Apoptotic (%) [1]: 40% and 85%
Population Fragmented Nuclei (%) [1]: 1% and 4%
Population Healthy Nuclei (%) [1]: 88% and 86%
Population Hoechst High Intensity Objects (%) [1]: 1% and 0%
Population Membrane Permeable-Phenotype (%) [1]: 4% and 1%
Population Mitochondria Different-Phenotype (%) [1]: 0% and 1%
Population Normal (%) [1]: 98% and 100%
Population Pyknosed Nuclei (%) [1]: 9%
Population Tubulin-Different-Phenotype (%) [1]: 53% and 86%
Total Cell Count [1]: 54 and 150
Population Apoptotic (%) [2]: 46% and 33%
Population Healthy Nuclei (%) [2]: 78% and 63%
Population Hoechst High Intensity Objects (%) [2]: 0%
Population Membrane Permeable-Phenotype (%) [2]: 4% and 0%
Population Mitochondria Different-Phenotype (%) [2]: 3% and 0%
Population Mitotic Cells (%) [2]: 53% and 66%
Population Normal (%) [2]: 100%
Population Pyknosed Nuclei (%) [2]: 14% and 8%
Population Tubulin-Different-Phenotype (%) [2]: 62% and 39%
Population Apoptotic (%) [3]: 54% and 64%
Population Fragmented Nuclei (%) [3]: 2% and 1%
Population Healthy Nuclei (%) [3]: 84% and 92%
Population Hoechst High Intensity Objects (%) [3]: 0%
Population Membrane Permeable-Phenotype (%) [3]: 1%
Population Mitochondria Different-Phenotype (%) [3]: 0%
Population Mitotic Cells (%) [3]: 45% and 35%
Population Normal (%) [3]: 100%
Population Pyknosed Nuclei (%) [3]: 13% and 6%
Population Tubulin-Different-Phenotype (%) [3]: 56% and 92%
Total Cell Count [3]: 84 and 214
Population Healthy Nuclei (%) [4]: 86% and 65%
Population Hoechst High Intensity Objects (%) [4]: 0%
Population Membrane Permeable-Phenotype (%) [4]: 3% and 0%
Population Mitochondria Different-Phenotype (%) [4]: 4% and 3%
Population Normal (%) [4]: 99% and 100%
Population Pyknosed Nuclei (%) [4]: 9% and 2%
Population Tubulin-Different-Phenotype (%) [4]: 59% and 48%
Population Apoptotic (%) [5]: 52% and 74%
Population Fragmented Nuclei (%) [5]: 6% and 3%
Population Healthy Nuclei (%) [5]: 82% and 90%
Population Hoechst High Intensity Objects (%) [5]: 0%
Population Membrane Permeable-Phenotype (%) [5]: 0% and 1%
Population Mitochondria Different-Phenotype (%) [5]: 0%
Population Mitotic Cells (%) [5]: 47% and 25%
Population Normal (%) [5]: 100%
Population Pyknosed Nuclei (%) [5]: 10% and 6%
Population Tubulin-Different-Phenotype (%) [5]: 62% and 95%
Population Apoptotic (%) [6]: 77% and 78%
Population Fragmented Nuclei (%) [6]: 21% and 7%
Population Healthy Nuclei (%) [6]: 66% and 78%
Population Hoechst High Intensity Objects (%) [6]: 0%
Population Membrane Permeable-Phenotype (%) [6]: 8% and 3%
Population Mitochondria Different-Phenotype (%) [6]: 4% and 2%
Population Mitotic Cells (%) [6]: 22% and 21%
Population Normal (%) [6]: 100%
Population Pyknosed Nuclei (%) [6]: 12% and 14%
Population Tubulin-Different-Phenotype (%) [6]: 61% and 67%

— ChEMBL document CHEMBL5303300, “EUbOPEN Chemogenomics Library - Multiplex” (2023)
